{
  "source": "ChEMBL document CHEMBL4732105",
  "about": "“First orally bioavailable prodrug of proteolysis targeting chimera (PROTAC) degrades cyclin-dependent kinases 2/4/6 in vivo” (Eur J Med Chem, 2021)",
  "key": {"B16-F10 [1]": {"system": "B16-F10", "assay": "Cytotoxicity against mouse B16F10 cells assessed as reduction in cell viability after 72 hrs by MTT assay", "format": "functional, cell-based", "conditions": "B16-F10, 72 h", "outline": "(§1)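 Cells exposed to compound for 72 h and viability read by MTT; IC50 from three independent experiments.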"}, "A-375": {"system": "A-375", "assay": "Cytotoxicity against human A375 cells assessed as reduction in cell viability after 72 hrs by MTT assay", "format": "functional, cell-based", "conditions": "A-375, 72 h", "outline": "as §1"}, "[2]": {"assay": "AUC (0 to 12 hrs) in Sprague-Dawley rat at 200 mg/kg, po", "format": "ADME, organism-based", "set-up": "time < 12 hr, route oral, dose 200 mg/kg", "conditions": "in vivo", "outline": "(§2)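 Single oral dose of 200 mg/Kg to SD rats (n = 3). Prodrug and released active degrader quantified in plasma over 0–12 h; Cmax, Tmax and AUC0-12 derived by non-compartmental model.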"}, "[3]": {"assay": "Cmax in Sprague-Dawley rat at 200 mg/kg, po", "format": "ADME, organism-based", "set-up": "route oral, dose 200 mg/kg", "conditions": "in vivo", "outline": "as §2"}, "[4]": {"assay": "Oral bioavailability in Sprague-Dawley rat at 200 mg/kg", "format": "ADME, organism-based", "conditions": "in vivo", "outline": "(§3)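 SD rats, n = 3, single dose of prodrug: IV by tail vein at 10 mg/Kg, or PO at 200 mg/Kg. Plasma levels of prodrug and released active degrader followed over 0–12 h. Parameters derived by a non-compartmental model.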"}, "[5]": {"assay": "Toxicity in mouse C57BL/6J mouse xenografted with B16F10 cells assessed as effect on body weight at 200 mg/kg, po measured after 15 days", "format": "organism-based", "conditions": "in vivo, 360 h, time 15 day", "outline": "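C57BL/6J mice injected […] with B16F10 cells and given compound orally. Tumor volume and body weight monitored, and tumors weighed on day 15. Mean ± SD, n = 6.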"}, "[6]": {"assay": "Cmax in Sprague-Dawley rat at 10 mg/kg, iv", "format": "ADME, organism-based", "set-up": "route intravenous, dose 10 mg/kg", "conditions": "in vivo"}, "[7]": {"assay": "AUC (0 to 12 hrs) in Sprague-Dawley rat at 10 mg/kg, iv", "format": "ADME, organism-based", "set-up": "time < 12 hr, route intravenous, dose 10 mg/kg", "conditions": "in vivo"}, "[8]": {"assay": "Tmax in Sprague-Dawley rat at 200 mg/kg, po", "format": "ADME, organism-based", "conditions": "in vivo", "outline": "as §3"}, "B16-F10 [9]": {"system": "B16-F10", "assay": "Antitumor activity against mouse B16F10 cells xenografted in C57BL/6J mouse assessed as supression in tumor size at 200 mg/kg, po measured after 15 days", "format": "functional, organism-based", "conditions": "time 15.0 day", "outline": "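C57BL/6J mice given B16F10 cells […], then dosed orally versus vehicle. Tumor volume and body weight monitored; tumors weighed on day 15 (n = 6). Tumor tissue (n = 5) immunostained for CDK2/4/6.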"}, "[10]": {"target": "Cyclin-dependent kinase 4/cyclin D1 (Homo sapiens, UniProt P11802)", "sequence (P11802 whole entry)": "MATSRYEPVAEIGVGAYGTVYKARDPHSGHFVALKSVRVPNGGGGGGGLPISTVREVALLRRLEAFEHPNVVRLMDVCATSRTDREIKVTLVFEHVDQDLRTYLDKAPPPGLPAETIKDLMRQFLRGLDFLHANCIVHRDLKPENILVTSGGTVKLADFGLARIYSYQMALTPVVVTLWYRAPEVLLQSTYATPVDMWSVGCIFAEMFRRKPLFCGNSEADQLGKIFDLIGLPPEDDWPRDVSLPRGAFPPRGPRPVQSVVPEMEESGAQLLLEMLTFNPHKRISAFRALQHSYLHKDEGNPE", "sequence (P24385 whole entry, further chain)": "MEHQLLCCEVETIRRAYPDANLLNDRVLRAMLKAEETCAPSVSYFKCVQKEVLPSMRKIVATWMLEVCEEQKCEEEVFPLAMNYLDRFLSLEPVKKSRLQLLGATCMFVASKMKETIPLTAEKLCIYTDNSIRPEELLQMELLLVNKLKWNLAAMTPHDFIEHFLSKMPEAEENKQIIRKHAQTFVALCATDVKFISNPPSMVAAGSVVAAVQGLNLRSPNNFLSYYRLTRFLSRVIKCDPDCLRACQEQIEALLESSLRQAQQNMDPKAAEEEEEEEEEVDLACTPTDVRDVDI", "assay": "Inhibition of CDK4/cyclin D1 (unknown origin)", "format": "protein-complex assay"}, "CDK6/cyclin D3": {"target": "CDK6/cyclin D3 (Homo sapiens, UniProt Q00534)", "sequence (P30281 whole entry)": "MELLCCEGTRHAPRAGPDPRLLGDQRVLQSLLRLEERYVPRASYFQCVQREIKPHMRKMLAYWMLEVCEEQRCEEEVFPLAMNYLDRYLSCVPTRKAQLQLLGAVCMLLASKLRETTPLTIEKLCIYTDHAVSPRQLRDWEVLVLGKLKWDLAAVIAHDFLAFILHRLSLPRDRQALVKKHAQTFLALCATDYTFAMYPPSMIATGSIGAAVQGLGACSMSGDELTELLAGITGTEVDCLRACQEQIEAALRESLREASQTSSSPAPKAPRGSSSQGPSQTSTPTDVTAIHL", "sequence (Q00534 whole entry)": "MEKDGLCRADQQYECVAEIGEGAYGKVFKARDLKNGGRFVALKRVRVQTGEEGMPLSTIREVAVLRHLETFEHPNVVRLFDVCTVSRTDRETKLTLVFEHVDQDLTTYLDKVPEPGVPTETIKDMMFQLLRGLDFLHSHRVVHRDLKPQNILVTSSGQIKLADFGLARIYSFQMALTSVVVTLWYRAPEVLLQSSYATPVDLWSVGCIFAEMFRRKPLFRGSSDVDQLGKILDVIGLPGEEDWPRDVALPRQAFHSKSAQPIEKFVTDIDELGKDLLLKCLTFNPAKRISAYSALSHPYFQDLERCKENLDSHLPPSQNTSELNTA", "assay": "Inhibition of CDK6/Cyclin D (unknown origin)", "format": "protein-complex assay"}, "[11]": {"target": "Cyclin-dependent kinase 2/cyclin E1 (Homo sapiens, UniProt P24941)", "assay": "Inhibition of CDK2/Cyclin E (unknown origin)", "format": "protein-complex assay"}},
  "note": "Calls of active or inactive are those of the source. No cut-off for these calls is given here.",
  "data": [
    {"smiles": "CN(C)C(=O)c1cc2cnc(Nc3ccc(N4CCNCC4)cn3)nc2n1C1CCCC1", "note": "[RIBOCICLIB]", "values": [
      {"measurement": "IC50", "setting": "B16-F10 [1]", "result": "> 10000", "unit": "nM"},
      {"measurement": "IC50", "setting": "A-375", "result": "> 10000", "unit": "nM"}
    ]},
    {"smiles": "CN(C)C(=O)c1cc2cnc(Nc3ccc(C(=O)NCCCCCCNc4cccc5c4C(=O)N(C4CCC(=O)N(COC(=O)C(C)(C)C)C4=O)C5=O)cc3)nc2n1C1CCCC1", "note": "(stereo not given)", "values": [
      {"measurement": "AUC", "setting": "[2]", "result": 2810, "unit": "µg·h/mL"},
      {"measurement": "Cmax", "setting": "[3]", "result": 2260, "unit": "µg/mL"},
      {"measurement": "bioavailability", "setting": "[4]", "result": 68, "unit": "%"},
      {"measurement": "Activity", "setting": "[5]", "result": "Non-Toxic"},
      {"measurement": "Cmax", "setting": "[6]", "result": 111, "unit": "µg/mL"},
      {"measurement": "AUC", "setting": "[7]", "result": 95.7, "unit": "µg·h/mL"},
      {"measurement": "Tmax", "setting": "[8]", "result": 15, "unit": "min"},
      {"measurement": "Activity", "setting": "B16-F10 [9]", "result": "Active"}
    ]},
    {"smiles": "Nc1cccc2c1C(=O)N(C1CCC(=O)NC1=O)C2=O", "note": "(stereo not given) [POMALIDOMIDE]", "values": [
      {"measurement": "IC50", "setting": "B16-F10 [1]", "result": "> 10000", "unit": "nM"},
      {"measurement": "IC50", "setting": "A-375", "result": "> 10000", "unit": "nM"}
    ]},
    {"smiles": "COC(=O)c1ccc(Nc2ncc3cc(C(=O)N(C)C)n(C4CCCC4)c3n2)cc1", "values": [
      {"measurement": "IC50", "setting": "[10]", "result": 112, "unit": "nM"},
      {"measurement": "IC50", "setting": "CDK6/cyclin D3", "result": 101, "unit": "nM"},
      {"measurement": "IC50", "setting": "[11]", "result": 390, "unit": "nM"}
    ]}
  ]
}
